Data from ChEMBL document CHEMBL4825680, “Structure-based discovery of potent and selective small-molecule inhibitors targeting signal transducer and activator of transcription 3 (STAT3)” (Eur J Med Chem, 2021).
Activity calls are given as the source filed them. The calls are words filed in the database; no cut-off is given here.

Experiments:
[1] = Toxicity in NOD/SCID mouse xenografted with patient-derived breast cancer cells assessed as lethargy at 5 to 15 mg/kg, iv administered once daily for 20 days; type: organism-based; conditions: in vivo, 480 h, dose 5-15 mg/kg, time 20 day
HCC70 = test: Antiproliferative activity against human HCC70 cells assessed as reduction in cell viability after 72 hrs by CCK8 assay; type: functional, cell-based; conditions: HCC70, 72 h
Summary of the method: (§1)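 Cells seeded at 1000–8000 per well were grown overnight, then exposed to 0.1–100 μM compound or 0.1% DMSO vehicle for 72 h. CCK-8 was added for 0.5–4 h at 37 °C and absorbance read at 480 nm. Viability = (OD compound − blank)/(OD vehicle − blank) × 100, with medium as blank. IC50 fitted from three independent experiments.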

MDA-MB-468 [2] = test: Inhibition of cell invasion in human MDA-MB-468 cells incubated for 12 hrs by crystal violet staining based transwell assay; type: functional; conditions: dose 1-3 µM
Summary of the method: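 Cells seeded at 1.5×10^4–3×10^4 per well in the upper chamber of 8.0 µm pore Transwell inserts and treated with graded compound for 12 h. Non-invading cells removed with cotton. Invaded cells fixed in 4% paraformaldehyde, stained with crystal violet, photographed and counted. Triplicate.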

[3] = AUC(0 to infinity) in Sprague-Dawley rat at 10 mg/kg, po measured up to 24 hrs by LC-MS/MS analysis; type: ADME, organism-based; set-up: route oral, dose 10 mg/kg, time <=24; conditions: in vivo
Summary of the method: (§2)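 Male SD rats given a single oral dose of 10 mg/kg in DMSO/0.5% HPMC (5/95, v/v). Blood was drawn at 0.25, 0.5, 1, 2, 4, 8 and 24 h, and plasma was analysed by LC-MS/MS on a BEH phenyl column with a formic acid water/acetonitrile mobile phase.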

[4] = target: T1, Signal transducer and activator of transcription 3 (Homo sapiens, UniProt P40763); test: Inhibition of STAT3 DNA binding in human MDA-MB-231 cells at 0.3 to 1 uM after 3 hrs by EMSA analysis; type: cell-based; conditions: dose 0.3-1 µM
T1 sequence (P40763 whole entry): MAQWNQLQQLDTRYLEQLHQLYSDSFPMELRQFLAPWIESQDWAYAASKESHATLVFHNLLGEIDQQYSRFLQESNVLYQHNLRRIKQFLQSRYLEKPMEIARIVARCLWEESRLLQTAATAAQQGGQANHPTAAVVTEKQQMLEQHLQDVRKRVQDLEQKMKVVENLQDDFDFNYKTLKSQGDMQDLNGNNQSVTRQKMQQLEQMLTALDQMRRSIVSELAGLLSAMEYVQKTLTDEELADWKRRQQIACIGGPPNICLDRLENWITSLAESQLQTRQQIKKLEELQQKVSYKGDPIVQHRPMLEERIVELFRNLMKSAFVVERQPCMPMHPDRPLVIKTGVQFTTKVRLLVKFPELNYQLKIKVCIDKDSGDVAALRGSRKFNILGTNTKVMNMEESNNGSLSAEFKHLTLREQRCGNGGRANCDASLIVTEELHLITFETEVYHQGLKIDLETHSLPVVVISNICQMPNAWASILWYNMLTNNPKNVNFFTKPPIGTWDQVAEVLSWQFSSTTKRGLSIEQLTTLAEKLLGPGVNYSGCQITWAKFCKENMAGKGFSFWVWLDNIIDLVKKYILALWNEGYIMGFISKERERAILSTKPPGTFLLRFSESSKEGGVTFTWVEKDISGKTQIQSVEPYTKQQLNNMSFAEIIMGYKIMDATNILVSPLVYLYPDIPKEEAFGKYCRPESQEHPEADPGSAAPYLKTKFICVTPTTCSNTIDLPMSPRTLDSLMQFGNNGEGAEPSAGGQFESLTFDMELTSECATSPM
Summary of the method: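 Cells exposed to vehicle or compound for 3 h. Nuclear extracts prepared and BCA-quantified. Nuclear protein (8–10 µg) incubated with biotinylated STAT3 or STAT5 probe, resolved on 6% native polyacrylamide gel, transferred to nylon membrane and detected with a gel-shift kit.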

[5] = Induction of apoptosis in human MDA231-LM2-4175 cells assessed as viable cells at 3 uM after 48 hrs by Annexin-V-FITC/propidium iodide staining based flow cytometric analysis (reference value: 94.4%); type: functional; conditions: read-out: Activity
[6] = Antiproliferative activity against human MDA231-LM2-4175 cells assessed as reduction in cell viability after 72 hrs by CCK8 assay; type: functional, cell-based; conditions: MDA231-LM2-4175, 72 h; summary of the method: as §1
[7] = Antitumor activity against patient-derived breast cancer cells xenografted in NOD/SCID mouse assessed as tumor growth inhibition at 15 mg/kg, ip administered once daily for 20 days; conditions: Homo sapiens, Breast cancer cell line, 480 h, read-out: TGI
MDA-MB-468 [8] = test: Antiproliferative activity against human MDA-MB-468 cells assessed as reduction in cell viability after 72 hrs by CCK8 assay; type: functional, cell-based; conditions: MDA-MB-468, 72 h; summary of the method: as §1
[9] = Toxicity in NOD/SCID mouse xenografted with patient-derived breast cancer cells assessed as morphological change in heart at 5 to 15 mg/kg, […] once daily for 20 days by HE staining based assay; type: organism-based; conditions: in vivo, iv, dose 5-15 mg/kg, time 20 day
Summary of the method: (§3)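 Female NOD-SCID mice implanted subcutaneously in the flank with about 2 mm³ TNBC PDX fragments. At about 100 mm³ tumour volume, randomised n=6/group: vehicle (PBS with 15% Cremophor EL), 5 or 15 mg/kg intraperitoneally daily. Killed at day 20; heart, liver, spleen, lung and kidney collected for morphological examination.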

[10] = target: T1, Signal transducer and activator of transcription 3; test: Inhibition of STAT3 in human MDA-MB-231 cells assessed as downregulation of Bcl-xL expression at 0.3 to 3 uM after 24 hrs by western blot analysis; type: cell-based; conditions: dose 0.3-3 µM
Summary of the method: (§4)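 TNBC cells given vehicle (0.1% DMSO) or graded compound levels for 24 h, lysed in RIPA with PMSF and phosphatase inhibitors. BCA-quantified lysate (20–50 µg) run on SDS-PAGE, transferred to PVDF, blocked in 5% BSA. Probed overnight at 4 °C for Bcl-xL, Mcl-1 and c-Myc, with β-actin. HRP secondary, ECL detection. Three independent experiments.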

MDA-MB-468 [11] = test: Induction of apoptosis in human MDA-MB-468 cells assessed as viable cells at 3 uM after 48 hrs by Annexin-V-FITC/propidium iodide staining based flow cytometric analysis (reference value: 95.5%); type: functional; conditions: read-out: Activity
MDA-MB-231 [12] = test: Induction of apoptosis in human MDA-MB-231 cells assessed as late apoptotic cells at 3 uM after 48 hrs by Annexin-V-FITC/propidium iodide staining based flow cytometric analysis (Rvb =3.05%); type: functional
MDA-MB-231 [13] = test: Effect on total STAT5 level in human MDA-MB-231 cells at 0.3 to 3 uM after 3 hrs by Western blotting analysis; type: functional, cell-based; conditions: dose 0.3-3 µM
Summary of the method: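 Breast cancer cells were treated with vehicle (0.1% DMSO) or compound, then lysed in RIPA with PMSF and phosphatase inhibitors. 20–50 μg protein was run on 8 or 12% SDS-PAGE, blotted to PVDF, blocked in 5% BSA, probed with primary antibodies overnight at 4 °C, then HRP secondaries, with ECL detection.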

[14] = target: T1, Signal transducer and activator of transcription 3; test: Inhibition of STAT3 in human MDA-MB-231 cells assessed as downregulation of Mcl-1 expression at 0.3 to 3 uM after 24 hrs by western blot analysis; type: cell-based; conditions: dose 0.3-3 µM; summary of the method: as §4
[15] = Toxicity in NOD/SCID mouse xenografted with patient-derived breast cancer cells assessed as change in body weight at 5 to 15 mg/kg, ip administered once daily for 20 days; conditions: in vivo, 480 h
[16] = Toxicity in NOD/SCID mouse xenografted with patient-derived breast cancer cells assessed as loss of appetite at 5 to 15 mg/kg, iv administered once daily for 20 days; type: organism-based; conditions: in vivo, 480 h, dose 5-15 mg/kg, time 20 day
H9c2 = test: Antiproliferative activity against rat H9C2 cells assessed as reduction in cell viability after 72 hrs by CCK8 assay; type: cell-based; conditions: H9c2, 72 h; summary of the method: as §1
MDA-MB-468 [17] = test: Induction of apoptosis in human MDA-MB-468 cells assessed as late apoptotic cells at 1 uM after 48 hrs by Annexin-V-FITC/propidium iodide staining based flow cytometric analysis (reference value: 1.25%); type: functional
[18] = Toxicity in mouse xenografted with human MDA-MB-231-4175 cells assessed as morphological change in lung at 5 to 15 mg/kg, […] once daily for 20 days by HE staining based assay; type: organism-based; conditions: in vivo, iv, 480 h, dose 5-15 mg/kg, time 20 day
Summary of the method: as §3, with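 “aged 4–5 weeks, given 2×10^6–3×10^6 MDA-MB-231-4175 cells” for “implanted”, “flank.” for “flank with about 2 mm³ TNBC PDX fragments.”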

[19] = Half life in Sprague-Dawley rat at 10 mg/kg, po measured up to 24 hrs by LC-MS/MS analysis; type: ADME, organism-based; conditions: in vivo; summary of the method: as §2

O=C(Cc1c(-c2ccccc2)nc2ccccn12)Nc1ccc2c(c1)S(=O)(=O)C=C2
Activity [1]: Non-Toxic
IC50 (HCC70): 1100 nM
inhibition (MDA-MB-468 [2]): Dose-Dependent Effect
AUC(0-inf) [3]: 56.1 ng·h/mL
inhibition [4]: Active
viability at 3 µM [5]: 83.4%
IC50 [6]: 2500 nM
inhibition in vivo at 15 mg/kg [7]: 68.9%
IC50 (MDA-MB-468 [8]): 2500 nM
Activity [9]: Non-Toxic
inhibition [10]: Active
viability at 3 µM (MDA-MB-468 [11]): 38.6%
Activity (MDA-MB-231 [12]): 11.5%
Activity (MDA-MB-231 [13]): inactive
inhibition [14]: Active
Activity [15]: Non-Toxic
Activity [16]: Non-Toxic
IC50 (H9c2): 6790 nM
Activity (MDA-MB-468 [17]): 16.6%
Activity [18]: Non-Toxic
half-life [19]: 1.46 h
